Results reported in ChEMBL document CHEMBL1123643, “Modulation of the antitumor activity by methyl substitutions in the series of 7H-pyridocarbazole monomers and dimers” (1987).

Assays:
L1210 [1] = assay: In vitro cellular toxicity against L1210 (mouse leukemia) cells.; assay type: functional; conditions: read-out: ED50 (the source's name)
In short: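 Exponentially growing L1210 cells (1 × 10^5/mL) exposed 24 h at 37 °C in RPMI 1640 with 10% fetal calf serum at a range of concentrations. Total cells counted by flow cytometer. Duplicate treated cultures were expressed as % of triplicate untreated controls. ED50 came from linear regression of residual % versus log concentration.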

L1210 [2] = assay: In vitro inhibition of L1210 (mouse leukemia) cell cloning efficiency.; assay type: functional
In short: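 After 24 h drug exposure, L1210 cells were diluted to 250 and 500 cells/mL and plated in Noble agar. Plates were held 14 days at 37 °C in 5% CO2, and colonies >0.2 mm were counted. Triplicates were run per concentration. CE37, the concentration reducing cloning efficiency to 0.37, came from dose–response curves.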

Calf thymus DNA = assay: Binding affinity against calf-thymus DNA at pH 7.4; assay type: nucleic-acid assay; conditions: Bos taurus
In short: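 Fluorimetric competition at pH 7.4, 25 °C. Monomers: 10^-5 M compound with calf thymus DNA (4 µg/mL), titrated with ethidium bromide (ex 546/em 590 nm), Scatchard analysis. Dimers: ethidium dimer (6.4 × 10^-7 M) with DNA (1.6 × 10^-6 M bp) equilibrated 24 h with varied compound (ex 540/em 610 nm); constant fitted from displacement curves with site size n.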

Mus musculus [3] = assay: In vivo change in mean survival time in L1210 (mouse leukemia) inoculated mice.; assay type: functional
In short: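 DBA2 mice given 10^5 L1210 cells ip; 24 h later single ip dose of drug, controls given same volume of solvent; 20–30 animals/group. Deaths recorded daily; survivors beyond 45 days counted cured. Value is treated mean survival time over control mean survival time ×100 (T/C %).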

L1210 [4] = assay: (§1) In vivo maximum tolerate dose in L1210 (mouse leukemia) inoculated mice.; assay type: functional
In short: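 L1210-bearing DBA2 mice (10^5 cells ip), drug given ip 24 h after inoculation. Acute toxicity by usual procedure; MTD taken as highest dose administered without causing animal death, in mg/kg.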

Mus musculus [5] = assay: In vivo change in mean survival time in L1210 (mouse leukemia) inoculated mice (Not significant).; assay type: functional, organism-based
In short: (§2)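 DBA2 mice (20–30/group) received 10^5 L1210 cells ip. Compound was given ip 24 h later; controls received solvent vehicle. Deaths were recorded daily, and survivors beyond 45 days were counted as cured. T/C% = treated/control mean survival time × 100. MTD was the highest dose causing no deaths; OD was the optimal dose.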

L1210 [6] = assay: In vivo antitumor activity in L1210 (mouse leukemia) inoculated mice (optimal dose).; assay type: functional; in short: as §2
L1210 [7] = assay: as §1; assay type: functional; in short: as §2; remark: listed apart in the source

| Structure (SMILES) | EC50 (L1210 [1]) | CE37 (L1210 [2]) | K (Calf thymus DNA) | T/C (Mus musculus [3]) | MTD (L1210 [4]) | T/C (Mus musculus [5]) | OD (L1210 [6]) | Dose (L1210 [7]) | Optimal dose (L1210 [6]) |
| --- | --- | --- | --- | --- | --- | --- | --- | --- | --- |
| COc1ccc2c(c1)c1c3cc(NCCN4CCC(C5CCN(CCNc6ccc7cc(C)c8c(c7c6)c6cc(OC)ccc6n8C)CC5)CC4)ccc3cc(C)c1n2C.Cl.Cl | 3270 nM | 10.9 µM | 1e+08 M⁻¹ |  |  |  |  |  |  |
| COc1ccc2[nH]c3c(C)cc4ccc(NCCN5CCC(C6CCN(CCNc7ccc8cc(C)c9[nH]c%10ccc(OC)cc%10c9c8c7)CC6)CC5)cc4c3c2c1.Cl.Cl | 370 nM | 0.01 µM | 5e+08 M⁻¹ | 172% | 11 mg/kg |  |  |  |  |
| CNc1ccc2cc(C)c3c(c2c1)c1cc(OC)ccc1n3C.I | 220 nM | 0.6 µM | 1e+06 M⁻¹ |  |  |  |  |  |  |
| CNc1ccc2ccc3[nH]c4ccc(OC)cc4c3c2c1.I | 950 nM | 0.77 µM | 290000 M⁻¹ |  | 50 mg/kg | Not significant | 25 mg/kg |  |  |
| COc1ccc2c(c1)c1c3cc(NCCN4CCCCC4)ccc3ccc1n2C.Cl | 670 nM | 3.36 µM | 1.2e+06 M⁻¹ |  | 10 mg/kg | Not significant | 5 mg/kg |  |  |
| COc1ccc2[nH]c3cc(C)c4ccc(NCCN5CCCCC5)cc4c3c2c1 | 2240 nM |  | 100000 M⁻¹ |  |  |  |  |  |  |
| COc1ccc2[nH]c3ccc4ccc(NCCN5CCCCC5)cc4c3c2c1.Cl | 250 nM | 0.14 µM | 540000 M⁻¹ |  | 10 mg/kg | Not significant | 5 mg/kg |  |  |
| CNc1cccc2c1cc(C)c1[nH]c3ccc(OC)cc3c12.I | > 2500 nM | >2.5 µM | 61000 M⁻¹ |  |  |  |  |  |  |
| COc1ccc2[nH]c3cc(C)c4ccc(NCCN5CCC(C6CCN(CCNc7ccc8c(C)cc9[nH]c%10ccc(OC)cc%10c9c8c7)CC6)CC5)cc4c3c2c1.Cl.Cl | > 1000 nM | 0.42 µM | 5e+06 M⁻¹ | 120% | 6 mg/kg |  | 2 mg/kg |  |  |
| COc1ccc2c(c1)c1c3cc(NCCN4CCCCC4)ccc3cc(C)c1n2C.Cl | 440 nM |  | 610000 M⁻¹ |  | 10 mg/kg | Not significant | 10 mg/kg |  |  |
| CNc1ccc2ccc3c(c2c1)c1cc(OC)ccc1n3C.I | 220 nM | 0.74 µM | 700000 M⁻¹ | 122% | 25 mg/kg |  | 17 mg/kg |  |  |
| CNc1cccc2c1ccc1[nH]c3ccc(OC)cc3c12.I | 19200 nM | >2.5 µM | 40000 M⁻¹ |  |  |  |  |  |  |
| COc1ccc2[nH]c3c(C)cc4cc(NCCN5CCC(C6CCN(CCNc7ccc8c(c7)cc(C)c7[nH]c9ccc(OC)cc9c78)CC6)CC5)ccc4c3c2c1.Cl.Cl | > 1000 nM | 0.6 µM | 1e+07 M⁻¹ |  |  |  |  |  |  |
| COc1ccc2[nH]c3ccc4cc(NCCN5CCC(C6CCN(CCNc7ccc8c(ccc9[nH]c%10ccc(OC)cc%10c98)c7)CC6)CC5)ccc4c3c2c1.Cl.Cl |  |  | 3e+06 M⁻¹ | 130% | 100 mg/kg |  | 20 mg/kg |  |  |
| CNc1ccc2cc(C)c3[nH]c4ccc(OC)cc4c3c2c1.I | 60 nM | 0.03 µM | 180000 M⁻¹ | 125% |  |  |  | 50 mg/kg | 25 mg/kg |
| COc1ccc2c(c1)c1c3ccc(NCCN4CCC(C5CCN(CCNc6ccc7c(ccc8c7c7cc(OC)ccc7n8C)c6)CC5)CC4)cc3ccc1n2C.Cl.Cl |  | 3.93 µM | 6e+06 M⁻¹ |  | 15 mg/kg | Not significant | 7.5 mg/kg |  |  |
| CNc1ccc2c(ccc3c2c2cc(OC)ccc2n3C)c1.I | 2220 nM |  | 310000 M⁻¹ | 115% | 150 mg/kg |  | 75 mg/kg |  |  |
| CNc1ccc2c(ccc3[nH]c4ccc(OC)cc4c32)c1.I | > 2500 nM |  | 200000 M⁻¹ |  | 50 mg/kg | Not significant | 25 mg/kg |  |  |
| CNc1ccc2c(c1)cc(C)c1[nH]c3ccc(OC)cc3c12.I | 300 nM | 0.15 µM | 300000 M⁻¹ |  |  |  |  |  |  |
| COc1ccc2[nH]c3c(C)cc4ccc(NCCN5CCCCC5)cc4c3c2c1.Cl | 110 nM | 0.1 µM | 930000 M⁻¹ | 123% | 23 mg/kg |  | 5 mg/kg |  |  |
| COc1ccc2[nH]c3ccc4ccc(NCCN5CCC(C6CCN(CCNc7ccc8ccc9[nH]c%10ccc(OC)cc%10c9c8c7)CC6)CC5)cc4c3c2c1.CS(=O)(=O)O.CS(=O)(=O)O | 190 nM | 0.024 µM | 1e+07 M⁻¹ | 182% | 10 mg/kg |  | 10 mg/kg |  |  |
| CNc1ccc2c(C)cc3[nH]c4ccc(OC)cc4c3c2c1.I | > 2500 nM | 3.71 µM | 60000 M⁻¹ |  |  |  |  |  |  |
| COc1ccc2c(c1)c1c3cc(NCCN4CCC(C5CCN(CCNc6ccc7ccc8c(c7c6)c6cc(OC)ccc6n8C)CC5)CC4)ccc3ccc1n2C.Cl.Cl | 360 nM | 0.006 µM | 2e+07 M⁻¹ | 178% | 10 mg/kg |  | 2.5 mg/kg |  |  |
